Experimental data: ChEMBL document CHEMBL4689842, “EUbOPEN Chemogenomics Library wave 1” (2021)

System: U2OS
Assay: Multiplex assay against U2OS
Format: toxicity, cell-based
Conditions: human
Outline: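 Live cells were stained at seeding with Hoechst33342, BioTracker Green Microtubule Cytoskeleton Dye, MitoTracker Red and Annexin V Alexa Fluor 680, then imaged on a CQ1 microscope at 37°C and 5% CO2 after compound addition. CellPathfinder machine-learning gating split cells into Hoechst high-intensity objects or normal cells. Normal cells were split into healthy, pyknosed or fragmented nuclei, and pyknosed cells into mitotic or apoptotic. Tubulin, mitochondrial-mass and membrane-permeability phenotypes are per cents of healthy-nucleus cells.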

[1] = 12 h, 1 µM, compound concentration 1 uM, replicate 1
[2] = 12 h, 1 µM, compound concentration 1 uM, replicate 2
[3] = 12 h, 10 µM, compound concentration 10 uM, replicate 1
[4] = 12 h, 10 µM, compound concentration 10 uM, replicate 2
[5] = 24 h, 1 µM, compound concentration 1 uM, replicate 1
[6] = 24 h, 1 µM, compound concentration 1 uM, replicate 2
[7] = 24 h, 10 µM, compound concentration 10 uM, replicate 1
[8] = 24 h, 10 µM, compound concentration 10 uM, replicate 2
[9] = 48 h, 1 µM, compound concentration 1 uM, replicate 1
[10] = 48 h, 1 µM, compound concentration 1 uM, replicate 2
[11] = 48 h, 10 µM, compound concentration 10 uM, replicate 1
[12] = 48 h, 10 µM, compound concentration 10 uM, replicate 2

Question: What does the source list for `CCc1ccc(OCc2ccccc2C(=O)Nc2ccc3nc(C)cc(N)c3c2)cc1.Cl`?
Answer: Population Apoptotic (%) [1]: 80%; Population Fragmented Nuclei (%) [1]: 25%; Population Healthy Nuclei (%) [1]: 34%; Population Hoechst High Intensity Objects (%) [1]: 10%; Population Membrane Permeable-Phenotype (%) [1]: 27%; Population Mitochondria Different-Phenotype (%) [1]: 95%; Population Mitotic Cells (%) [1]: 19%; Population Normal (%) [1]: 89%; Population Pyknosed Nuclei (%) [1]: 40%; Population Tubulin-Different-Phenotype (%) [1]: 87%; Total Cell Count [1]: 191; Population Apoptotic (%) [2]: 71%; Population Fragmented Nuclei (%) [2]: 33%; Population Healthy Nuclei (%) [2]: 33%; Population Hoechst High Intensity Objects (%) [2]: 16%; Population Membrane Permeable-Phenotype (%) [2]: 28%; Population Mitochondria Different-Phenotype (%) [2]: 92%; Population Mitotic Cells (%) [2]: 28%; Population Normal (%) [2]: 84%; Population Pyknosed Nuclei (%) [2]: 33%; Population Tubulin-Different-Phenotype (%) [2]: 85%; Total Cell Count [2]: 68; Population Apoptotic (%) [3]: 78%; Population Fragmented Nuclei (%) [3]: 9%; Population Healthy Nuclei (%) [3]: 22%; Population Hoechst High Intensity Objects (%) [3]: 7%; Population Membrane Permeable-Phenotype (%) [3]: 75%; Population Mitotic Cells (%) [3]: 21%; Population Normal (%) [3]: 92%; Population Pyknosed Nuclei (%) [3]: 68%; Population Tubulin-Different-Phenotype (%) [3]: 97%; Total Cell Count [3]: 129; Population Apoptotic (%) [4]: 76%; Population Fragmented Nuclei (%) [4]: 8%; Population Healthy Nuclei (%) [4]: 14%; Population Hoechst High Intensity Objects (%) [4]: 12%; Population Membrane Permeable-Phenotype (%) [4]: 100%; Population Mitochondria Different-Phenotype (%) [4]: 100%; Population Mitotic Cells (%) [4]: 23%; Population Normal (%) [4]: 87%; Population Pyknosed Nuclei (%) [4]: 77%; Population Tubulin-Different-Phenotype (%) [4]: 100%; Total Cell Count [4]: 50; Population Apoptotic (%) [5]: 90%; Population Fragmented Nuclei (%) [5]: 44%; Population Healthy Nuclei (%) [5]: 16%; Population Hoechst High Intensity Objects (%) [5]: 11%; Population Membrane Permeable-Phenotype (%) [5]: 57%; Population Mitochondria Different-Phenotype (%) [5]: 94%; Population Mitotic Cells (%) [5]: 9%; Population Normal (%) [5]: 88%; Population Pyknosed Nuclei (%) [5]: 38%; Population Tubulin-Different-Phenotype (%) [5]: 73%; Total Cell Count [5]: 234; Population Apoptotic (%) [6]: 83%; Population Fragmented Nuclei (%) [6]: 25%; Population Healthy Nuclei (%) [6]: 28%; Population Hoechst High Intensity Objects (%) [6]: 17%; Population Membrane Permeable-Phenotype (%) [6]: 27%; Population Mitochondria Different-Phenotype (%) [6]: 90%; Population Mitotic Cells (%) [6]: 16%; Population Normal (%) [6]: 82%; Population Pyknosed Nuclei (%) [6]: 46%; Population Tubulin-Different-Phenotype (%) [6]: 63%; Total Cell Count [6]: 92; Population Apoptotic (%) [7]: 79%; Population Fragmented Nuclei (%) [7]: 7%; Population Healthy Nuclei (%) [7]: 13%; Population Hoechst High Intensity Objects (%) [7]: 12%; Population Membrane Permeable-Phenotype (%) [7]: 54%; Population Mitochondria Different-Phenotype (%) [7]: 100%; Population Mitotic Cells (%) [7]: 20%; Population Normal (%) [7]: 87%; Population Pyknosed Nuclei (%) [7]: 78%; Population Tubulin-Different-Phenotype (%) [7]: 95%; Total Cell Count [7]: 127; Population Apoptotic (%) [8]: 70%; Population Fragmented Nuclei (%) [8]: 15%; Population Healthy Nuclei (%) [8]: 38%; Population Hoechst High Intensity Objects (%) [8]: 31%; Population Membrane Permeable-Phenotype (%) [8]: 47%; Population Mitochondria Different-Phenotype (%) [8]: 94%; Population Mitotic Cells (%) [8]: 30%; Population Normal (%) [8]: 68%; Population Pyknosed Nuclei (%) [8]: 45%; Population Tubulin-Different-Phenotype (%) [8]: 94%; Total Cell Count [8]: 47; Population Apoptotic (%) [9]: 96%; Population Fragmented Nuclei (%) [9]: 46%; Population Healthy Nuclei (%) [9]: 3%; Population Hoechst High Intensity Objects (%) [9]: 15%; Population Membrane Permeable-Phenotype (%) [9]: 75%; Population Mitochondria Different-Phenotype (%) [9]: 100%; Population Mitotic Cells (%) [9]: 3%; Population Normal (%) [9]: 84%; Population Pyknosed Nuclei (%) [9]: 50%; Population Tubulin-Different-Phenotype (%) [9]: 75%; Total Cell Count [9]: 377; Population Apoptotic (%) [10]: 100%; Population Fragmented Nuclei (%) [10]: 29%; Population Healthy Nuclei (%) [10]: 37%; Population Hoechst High Intensity Objects (%) [10]: 28%; Population Membrane Permeable-Phenotype (%) [10]: 71%; Population Mitochondria Different-Phenotype (%) [10]: 92%; Population Mitotic Cells (%) [10]: 0%; Population Normal (%) [10]: 71%; Population Pyknosed Nuclei (%) [10]: 32%; Population Tubulin-Different-Phenotype (%) [10]: 78%; Total Cell Count [10]: 140; Population Apoptotic (%) [11]: 84%; Population Fragmented Nuclei (%) [11]: 9%; Population Healthy Nuclei (%) [11]: 12%; Population Hoechst High Intensity Objects (%) [11]: 11%; Population Membrane Permeable-Phenotype (%) [11]: 40%; Population Mitochondria Different-Phenotype (%) [11]: 95%; Population Mitotic Cells (%) [11]: 16%; Population Normal (%) [11]: 88%; Population Pyknosed Nuclei (%) [11]: 77%; Population Tubulin-Different-Phenotype (%) [11]: 90%; Total Cell Count [11]: 130; Population Apoptotic (%) [12]: 100%; Population Fragmented Nuclei (%) [12]: 47%; Population Healthy Nuclei (%) [12]: 43%; Population Hoechst High Intensity Objects (%) [12]: 63%; Population Membrane Permeable-Phenotype (%) [12]: 60%; Population Mitochondria Different-Phenotype (%) [12]: 90%; Population Mitotic Cells (%) [12]: 0%; Population Normal (%) [12]: 36%; Population Pyknosed Nuclei (%) [12]: 8%; Total Cell Count [12]: 52

Question: Which results are given for `C[C@]12CC[C@@H]3c4ccc(O)cc4CC[C@H]3[C@@H]1CC[C@@H]2O` [ESTRADIOL]?
Answer: Population Apoptotic (%) [1]: 11%; Population Fragmented Nuclei (%) [1]: 8%; Population Healthy Nuclei (%) [1]: 82%; Population Hoechst High Intensity Objects (%) [1]: 7%; Population Membrane Permeable-Phenotype (%) [1]: 10%; Population Mitochondria Different-Phenotype (%) [1]: 9%; Population Mitotic Cells (%) [1]: 88%; Population Normal (%) [1]: 92%; Population Pyknosed Nuclei (%) [1]: 8%; Population Tubulin-Different-Phenotype (%) [1]: 12%; Total Cell Count [1]: 138; Population Apoptotic (%) [2]: 50%; Population Healthy Nuclei (%) [2]: 86%; Population Hoechst High Intensity Objects (%) [2]: 5%; Population Membrane Permeable-Phenotype (%) [2]: 4%; Population Mitochondria Different-Phenotype (%) [2]: 8%; Population Mitotic Cells (%) [2]: 50%; Population Normal (%) [2]: 94%; Population Pyknosed Nuclei (%) [2]: 5%; Population Tubulin-Different-Phenotype (%) [2]: 14%; Total Cell Count [2]: 80; Population Apoptotic (%) [3]: 30%; Population Fragmented Nuclei (%) [3]: 5%; Population Healthy Nuclei (%) [3]: 82%; Population Hoechst High Intensity Objects (%) [3]: 4%; Population Membrane Permeable-Phenotype (%) [3]: 6%; Population Mitochondria Different-Phenotype (%) [3]: 7%; Population Mitotic Cells (%) [3]: 70%; Population Normal (%) [3]: 95%; Population Pyknosed Nuclei (%) [3]: 11%; Population Tubulin-Different-Phenotype (%) [3]: 14%; Total Cell Count [3]: 113; Population Apoptotic (%) [4]: 25%; Population Fragmented Nuclei (%) [4]: 9%; Population Healthy Nuclei (%) [4]: 77%; Population Hoechst High Intensity Objects (%) [4]: 8%; Population Membrane Permeable-Phenotype (%) [4]: 4%; Population Mitochondria Different-Phenotype (%) [4]: 12%; Population Mitotic Cells (%) [4]: 75%; Population Normal (%) [4]: 91%; Population Pyknosed Nuclei (%) [4]: 12%; Population Tubulin-Different-Phenotype (%) [4]: 25%; Total Cell Count [4]: 76; Population Apoptotic (%) [5]: 0%; Population Fragmented Nuclei (%) [5]: 7%; Population Healthy Nuclei (%) [5]: 87%; Population Hoechst High Intensity Objects (%) [5]: 5%; Population Membrane Permeable-Phenotype (%) [5]: 6%; Population Mitochondria Different-Phenotype (%) [5]: 6%; Population Mitotic Cells (%) [5]: 100%; Population Normal (%) [5]: 94%; Population Pyknosed Nuclei (%) [5]: 5%; Population Tubulin-Different-Phenotype (%) [5]: 15%; Total Cell Count [5]: 140; Population Apoptotic (%) [6]: 50%; Population Fragmented Nuclei (%) [6]: 4%; Population Healthy Nuclei (%) [6]: 89%; Population Hoechst High Intensity Objects (%) [6]: 3%; Population Membrane Permeable-Phenotype (%) [6]: 4%; Population Mitochondria Different-Phenotype (%) [6]: 9%; Population Mitotic Cells (%) [6]: 50%; Population Normal (%) [6]: 96%; Population Pyknosed Nuclei (%) [6]: 6%; Population Tubulin-Different-Phenotype (%) [6]: 14%; Total Cell Count [6]: 82; Population Apoptotic (%) [7]: 21%; Population Fragmented Nuclei (%) [7]: 7%; Population Healthy Nuclei (%) [7]: 79%; Population Membrane Permeable-Phenotype (%) [7]: 2%; Population Mitotic Cells (%) [7]: 78%; Population Pyknosed Nuclei (%) [7]: 12%; Population Tubulin-Different-Phenotype (%) [7]: 12%; Total Cell Count [7]: 140; Population Apoptotic (%) [8]: 30%; Population Fragmented Nuclei (%) [8]: 18%; Population Healthy Nuclei (%) [8]: 68%; Population Hoechst High Intensity Objects (%) [8]: 3%; Population Membrane Permeable-Phenotype (%) [8]: 5%; Population Mitochondria Different-Phenotype (%) [8]: 11%; Population Mitotic Cells (%) [8]: 70%; Population Normal (%) [8]: 96%; Population Pyknosed Nuclei (%) [8]: 13%; Population Tubulin-Different-Phenotype (%) [8]: 43%; Population Apoptotic (%) [9]: 31%; Population Hoechst High Intensity Objects (%) [9]: 1%; Population Membrane Permeable-Phenotype (%) [9]: 2%; Population Mitotic Cells (%) [9]: 68%; Population Normal (%) [9]: 98%; Population Tubulin-Different-Phenotype (%) [9]: 15%; Total Cell Count [9]: 138; Population Apoptotic (%) [10]: 18%; Population Fragmented Nuclei (%) [10]: 5%; Population Healthy Nuclei (%) [10]: 86%; Population Hoechst High Intensity Objects (%) [10]: 2%; Population Membrane Permeable-Phenotype (%) [10]: 12%; Population Mitochondria Different-Phenotype (%) [10]: 14%; Population Mitotic Cells (%) [10]: 81%; Population Normal (%) [10]: 97%; Population Pyknosed Nuclei (%) [10]: 7%; Population Tubulin-Different-Phenotype (%) [10]: 17%; Total Cell Count [10]: 90; Population Apoptotic (%) [11]: 34%; Population Fragmented Nuclei (%) [11]: 8%; Population Healthy Nuclei (%) [11]: 81%; Population Membrane Permeable-Phenotype (%) [11]: 2%; Population Mitochondria Different-Phenotype (%) [11]: 19%; Population Mitotic Cells (%) [11]: 65%; Population Tubulin-Different-Phenotype (%) [11]: 12%; Population Apoptotic (%) [12]: 72%; Population Fragmented Nuclei (%) [12]: 13%; Population Healthy Nuclei (%) [12]: 76%; Population Hoechst High Intensity Objects (%) [12]: 2%; Population Membrane Permeable-Phenotype (%) [12]: 17%; Population Mitochondria Different-Phenotype (%) [12]: 13%; Population Mitotic Cells (%) [12]: 27%; Population Normal (%) [12]: 97%; Population Pyknosed Nuclei (%) [12]: 10%; Population Tubulin-Different-Phenotype (%) [12]: 57%; Total Cell Count [12]: 157
